Measurements reported in paper PMC5143172 (Leukemia, 2016).

Columns and labels:
MV4-11 = MV4-11 xenograft mouse model of AML; type: in vivo, NSG mice; settings: day 21
XPO1 [1] = target: T1, XPO1 (Saccharomyces cerevisiae, UniProt P30822, DEL377-413/T539C); assay: Pull-down inhibition assay of XPO1 with immobilized NESs; type: biochemical; settings: 10uM inhibitor
How it was run: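 Purified recombinant yeast XPO1 (2 μM) was pre-incubated with RanGTP (10 μM) and 10 μM inhibitor for varying times at 4°C. The mixture was rotated with immobilized GST-PKI NES for 1 h. After extensive washing, bound protein was resolved by SDS-PAGE and stained with Coomassie Blue.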

IkB = assay: Nuclear retention of IkB in CLL cells; type: cell-based, Human; settings: 0.5 μM
How it was run: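 Treated primary CLL cells were fractionated into nuclear extracts with a commercial kit. Proteins were resolved by SDS-PAGE and probed with anti-IκB antibodies. Bands were detected by chemiluminescence and quantified by densitometry.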

primary AML samples = assay: Proliferation assay; type: cell-based; settings: Homo sapiens
How it was run: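 Primary AML cells came from blood or frozen bone marrow of three newly diagnosed, untreated patients, collected under informed consent. Viability was measured by WST-1 assay after treatment with the test compound.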

XPO1 [2] = target: T2, XPO1 (Homo sapiens, UniProt O14980); assay: XPO1 total protein in primary CLL cells; type: cell-based; settings: 0.5 μM
How it was run: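 Freshly isolated patient CLL cells were treated with DMSO or 0.5 μM compound and harvested at 2, 4, 8 and 18 h (N=3). Cells were lysed in RIPA buffer, resolved by SDS-PAGE and immunoblotted for XPO1. Signal was detected by chemiluminescence and quantified by densitometry.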

XPO1 [3] = target: T1, XPO1; assay: Reversibility of inhibitor conjugation to XPO1; type: biochemical; settings: 10uM inhibitor; dialysis or DTT, 24 hours
How it was run: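 XPO1 was incubated in triplicate with 10 μM inhibitor, then dialysed or treated with DTT. It was then used in a binding assay with RanGTP and immobilized GST-MVM NES, with bound proteins resolved by SDS-PAGE and Coomassie staining. XPO1 band intensities were quantified and expressed as percentage of DMSO-treated controls.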

[4] = Plasma accumulation after repetitive dosing; type: in vivo; settings: data not shown
primary CLL cells [5] = assay: Cytotoxicity in primary CLL cells by MTS; type: cell-based, Human; settings: 48h (24h in Supplementary Figure 6)
p53 = assay: Confocal microscopy of p53 localization in MV4-11; type: cell-based; settings: MV4-11, confocal microscopy
How it was run: (§1)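 About 200,000 cells were cytospun onto slides, then fixed, permeabilized, blocked and immunostained for p53 (MV4-11) or NPM1 (OCI-AML3). DNA was counterstained with DAPI, and subcellular localization was imaged by confocal microscopy using merged channels.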

Brain penetration, rat = type: in vivo
primary CLL cells [6] = assay: Apoptosis of primary CLL cells by annexin-V/PI in FBS or human serum; type: cell-based; settings: 10% fetal bovine serum or human serum, 24h
NPM1 = assay: Confocal microscopy of NPM1 localization in OCI-AML3; type: cell-based
How it was run: as §1

GC-DLBCL cell lines = assay: Proliferation of GC-DLBCL cell lines by MTS; type: cell-based
Brain penetration, mouse = type: in vivo
ABC-DLBCL cell lines = assay: Proliferation of ABC-DLBCL cell lines by MTS; type: cell-based
XPO1 [7] = target: T2, XPO1; assay: XPO1 degradation by SINE compound treatment in HT1080 cells; type: cell-based; settings: 25-1000 nM, 18 hours
[8] = Brain penetration, monkey; type: in vivo
[9] = test system: Eμ-TCL1 leukemic splenocytes; assay: Eμ-TCL1-C57BL/6 transplant mouse model of CLL; type: in vivo, C57BL/6 mice
How it was run: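 CD19+CD5+ splenocytes (1×10^7) from an Eμ-TCL1 donor with active leukemia (>10% CD45+CD5+CD19+ in blood) and splenomegaly were injected into C57BL/6 mice by tail vein. At onset (≥10% CD45+CD5+CD19+), mice were randomized to oral gavage with vehicle (0.5% methylcellulose/1% Tween80), test compound 15 mg/kg daily or twice weekly, or ibrutinib 20 mg/kg. Blood flow cytometry was done weekly and spleen volume measured at euthanasia. Kaplan-Meier/log-rank, mixed-effects model, ANOVA (log-transformed, Dunnett).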

T2 sequence (O14980 whole entry): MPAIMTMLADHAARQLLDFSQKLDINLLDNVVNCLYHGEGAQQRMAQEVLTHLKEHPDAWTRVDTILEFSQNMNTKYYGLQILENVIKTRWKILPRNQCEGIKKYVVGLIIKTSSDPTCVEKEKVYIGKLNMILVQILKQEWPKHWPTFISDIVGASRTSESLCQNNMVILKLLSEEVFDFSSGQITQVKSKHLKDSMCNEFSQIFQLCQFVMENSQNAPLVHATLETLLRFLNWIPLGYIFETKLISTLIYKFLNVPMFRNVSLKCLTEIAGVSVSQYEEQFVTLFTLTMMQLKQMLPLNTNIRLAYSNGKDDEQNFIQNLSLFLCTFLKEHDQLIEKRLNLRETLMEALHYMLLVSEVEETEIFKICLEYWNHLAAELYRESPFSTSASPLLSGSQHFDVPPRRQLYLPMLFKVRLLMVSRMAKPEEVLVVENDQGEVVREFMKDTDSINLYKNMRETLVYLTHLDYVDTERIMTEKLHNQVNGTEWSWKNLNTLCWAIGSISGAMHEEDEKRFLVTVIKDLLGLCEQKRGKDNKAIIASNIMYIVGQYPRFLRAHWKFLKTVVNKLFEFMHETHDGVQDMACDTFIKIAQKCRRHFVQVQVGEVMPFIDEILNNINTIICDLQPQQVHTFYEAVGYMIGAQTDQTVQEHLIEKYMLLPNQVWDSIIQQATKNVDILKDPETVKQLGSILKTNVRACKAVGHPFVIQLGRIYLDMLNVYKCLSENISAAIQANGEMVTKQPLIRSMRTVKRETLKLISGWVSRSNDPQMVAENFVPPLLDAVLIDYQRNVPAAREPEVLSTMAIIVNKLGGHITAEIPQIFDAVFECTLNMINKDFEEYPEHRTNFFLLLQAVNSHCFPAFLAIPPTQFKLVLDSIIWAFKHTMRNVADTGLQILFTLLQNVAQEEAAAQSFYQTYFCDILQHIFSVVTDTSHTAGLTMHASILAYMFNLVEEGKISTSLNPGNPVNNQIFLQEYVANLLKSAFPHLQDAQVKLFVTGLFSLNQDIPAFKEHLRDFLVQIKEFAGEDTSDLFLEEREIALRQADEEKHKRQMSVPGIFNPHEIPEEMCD

With O=C(/C=C\n1cnc(-c2cc(C(F)(F)F)cc(C(F)(F)F)c2)n1)NNc1cnccn1 [KPT-330, selinexor, reference compound] the “White blood cell count (WBC) vs vehicle” value (MV4-11; 20 mg/kg 2x/week) was “significantly reduced WBC”, the “Incubation time with XPO1 to completely inhibit XPO1 binding to PKI NES” value (XPO1 [1]) was 60 min and the “Time of treatment to nuclear retention of IkB” value (IkB) was no more than 8 h. For the same compound, the IC50 (primary AML samples) was 100 nM and the “Time post-treatment at which XPO1 total protein was decreased” value (XPO1 [2]) was no more than 4 h.

For NC(=O)/C(=C/n1cnc(-c2cc(C(F)(F)F)cc(C(F)(F)F)c2)n1)c1cncnc1 [KPT-8602], the “White blood cell count (WBC) vs vehicle” value (MV4-11; 15 mg/kg daily and x2/week) was “significantly reduced WBC”, the “Incubation time with XPO1 to completely inhibit XPO1 binding to PKI NES” value (XPO1 [1]) was 60 min and the “Reversibility of conjugation to XPO1” value (XPO1 [3]) was “slowly reversible manner”. For the same compound, the “Accumulation in plasma after repetitive dosing” value [4] was “does not accumulate in plasma after repetitive dosing”, the “Killing of primary CLL cells vs vehicle” value (primary CLL cells [5]) was “induced dose-dependent killing of primary CLL cells” and the “Time of treatment to nuclear retention of IkB” value (IkB) was no more than 8 h. For the same compound, the IC50 (primary AML samples) was 300 nM, the “Accumulation of p53 in the nucleus” value (p53) was “significant accumulation” and the “Time post-treatment at which XPO1 total protein was decreased” value (XPO1 [2]) was no more than 4 h. For the same compound, the “Mean Concentration at 2h post dose Brain” value (Brain penetration, rat; Rat, po 5 mg/kg) was 70 ng·h/g, the “Mean Concentration at 2h post dose Plasma” value (Brain penetration, rat; Rat, po 5 mg/kg) was 320 ng·h/mL and the Kp at 2 h (Brain penetration, rat; rat, brain/plasma, po, 5 mg/kg) was 0.22. The “Apoptosis of CLL cells in FBS and HS” value (primary CLL cells [6]) was “effective in inducing apoptosis of CLL cells in both FBS and HS”, the “Accumulation of NPM1 in the nucleus” value (NPM1) was “significant accumulation” and the “Proliferation of GC-DLBCL cell lines” value (GC-DLBCL cell lines) was “inhibited proliferation”. The “Mean Concentration at 2h post dose Brain” value (Brain penetration, mouse; Mouse, po 5 mg/kg) was 105 ng·h/g, the “Mean Concentration at 2h post dose Plasma” value (Brain penetration, mouse; Mouse, po 5 mg/kg) was 550 ng·h/mL and the Kp at 2 h (Brain penetration, mouse; mouse, brain/plasma, po, 5 mg/kg) was 0.19. The “Proliferation of ABC-DLBCL cell lines” value (ABC-DLBCL cell lines) was “inhibited proliferation”, the XPO1 degradation (XPO1 [7]) was “induces XPO1 degradation in HT1080 cells in a dose-dependent manner” and the “Mean Concentration at 2h post dose Brain” value ([8]; Monkey, po 10 mg/kg) was less than 32 ng·h/g. The “Mean Concentration at 2h post dose Plasma” value ([8]; Monkey, po 10 mg/kg) was 1310 ng·h/mL, the Kp at 2 h ([8]; monkey, brain/plasma, po, 10 mg/kg) was less than 0.02 and the “Median OS” value ([9]; Fig.4A cohort, 15 mg/kg daily, oral gavage, vehicle 33 days) was 70 days. The “Percentage of CD5+ B-cells in peripheral blood vs vehicle or KPT-8602 2x/week” value ([9]; Fig.4B, 15 mg/kg daily, three weeks post-treatment, p<0.001) was “significantly lower”, the “Spleen size at study removal vs all other groups” value ([9]; Fig.4C, 15 mg/kg daily, p<0.001) was “significantly smaller” and the “Spleen size vs vehicle or ibrutinib alone” value ([9]; Fig.4F cohort, KPT-8602 15 mg/kg daily, p<0.001) was “significantly smaller”. For the same compound, the “Change in body weight” value ([9]; daily treatment, after 28 days) was “did not cause a significant change in body weight”.

For C=CC(=O)N1CCC[C@@H](n2nc(-c3ccc(Oc4ccccc4)cc3)c3c(N)ncnc32)C1 [ibrutinib, reference compound], the “Median OS” value ([9]; Fig.4D cohort, ibrutinib 20 mg/kg daily, vehicle 20 days) was 26 days.
